Article PMC8556345 (Cell, 2021)
Where no end group is shown, it is not given here.

Key:
[1] = system: Vip+ and glutamatergic cells, motor cortex; assay: immediate early gene; type: in vivo, mouse
Outline: (§1)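 Brains were frozen 45 min later for Fos and Npas4 FISH. Expression was the cell area covered by label, in manually drawn ROIs across all layers, 2-3 slices per mouse. Right-hemisphere values were normalized to the left-hemisphere mean per cell type.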

L3/4 ACx VIP cells = assay: spike probability of VIP cells upon optogenetic stimulation of thalamic inputs; type: cell-based, mouse
Outline: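 L3/4 auditory cortex VIP cells, identified by EGFP in Vip-EGFP or Vip-IRES-Cre x H2B-EGFP mice, were recorded whole-cell in current clamp with low-Cl⁻ K⁺-based solution at 30-32°C. Thalamic inputs were stimulated with 1 s bursts of 5 ms light pulses at 20 Hz every 20 s. […] Spontaneous and evoked spikes were counted.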

ACx Pyr cells = assay: IPSC frequency, ACx Pyr cells; type: cell-based, mouse; conditions: GRP bath, NBQX and CPP
Outline: (§2)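 Whole-cell voltage clamp at −70 mV in acute coronal slices at 30-32°C, with 3-4 MΩ pipettes. The pipette held K⁺-based high-Cl⁻ solution (127.5 mM KCl, pH 7.3), and the bath held NBQX and CPP at 10 μM each.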

[2] = system: Sst+ and Pvalb+ cells, motor cortex; assay: immediate early gene; type: in vivo, mouse
Outline: as §1

[3] = system: motor cortex (M1) VIP cells; assay: whole-cell current-clamp, membrane potential, motor cortex VIP cells; type: cell-based, mouse; conditions: CPP, gabazine
motor cortex PVALB cells [4] = assay: IPSC frequency, motor cortex PVALB cells; type: cell-based, mouse; conditions: GRP bath, NBQX and CPP
Outline: as §2

ACx PVALB cells [5] = assay: EPSC frequency, ACx PVALB cells; type: cell-based, mouse; conditions: GRP bath, gabazine; n = 10
Outline: (§3)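 Acute coronal slices were incubated in oxygenated Ringer's at 32°C for ~15 min, then held at RT. SST and PVALB cells were identified in Sst-EGFP or Pvalb-EGFP mice. Whole-cell recordings were made at 30-32°C, voltage-clamped at −70 mV, with K⁺-gluconate low-Cl⁻ pipette solution and 10 μM gabazine.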

ACx VIP cells [6] = assay: whole-cell current-clamp, membrane potential, ACx VIP cells; type: cell-based, mouse
SST cells = assay: EPSC frequency, SST cells, ACx and M1 together; type: cell-based, mouse; conditions: GRP bath
Outline: as §3

[7] = system: auditory cortex VIP cells; assay: GCaMP acute slice Ca2+ imaging, ACx VIP cells; type: cell-based, mouse
[8] = system: motor cortex pyramidal cells; assay: whole-cell current-clamp, membrane potential, motor cortex pyramidal cells; type: cell-based, mouse; conditions: GRP; bath with NBQX, CPP, gabazine, CGP and TTX; 10 cells
[9] = system: grpLight (GRPR/cpGFP sensor); assay: grpLight GRP sensor characterization; type: cell-based, human
ACx PVALB cells [10] = assay: IPSC frequency, ACx PVALB cells; type: cell-based, mouse; conditions: GRP bath, NBQX and CPP, TTX-sensitive; n=10
motor cortex SST cells [11] = assay: IPSC frequency, motor cortex SST cells; type: cell-based, mouse; conditions: GRP bath, NBQX and CPP
Outline: as §2

M1 SST cells = assay: EPSC frequency, M1 SST cells; type: cell-based, mouse; conditions: GRP bath, gabazine; n = 9
Outline: as §3

ACx SST cells [12] = assay: EPSC frequency, ACx SST cells; type: cell-based, mouse; conditions: GRP bath, gabazine; n = 11
Outline: as §3

[13] = system: ACx pyramidal (Pyr) cells; assay: whole-cell current-clamp, membrane potential, ACx pyramidal cells; type: cell-based, mouse; conditions: ACx (and M1), compared to VIP cells
ACx SST cells [14] = assay: whole-cell current-clamp, membrane potential, ACx SST cells; type: cell-based, mouse; conditions: ACx (and M1), compared to VIP cells
ACx PVALB cells [15] = assay: whole-cell current-clamp, membrane potential, ACx PVALB cells; type: cell-based, mouse
M1 PVALB cells = assay: EPSC frequency, M1 PVALB cells; type: cell-based, mouse; conditions: GRP bath, gabazine; n = 10
Outline: as §3

motor cortex PVALB cells [16] = assay: whole-cell current-clamp, membrane potential, motor cortex PVALB cells; type: cell-based, mouse; conditions: GRP; bath with NBQX, CPP, gabazine, CGP and TTX; 15 cells
motor cortex SST cells [17] = assay: whole-cell current-clamp, membrane potential, motor cortex SST cells; type: cell-based, mouse; conditions: GRP; bath with NBQX, CPP, gabazine, CGP and TTX; 10 cells
ACx VIP cells [18] = assay: in vivo fiber photometry of GCaMP in ACx VIP cells, cannula infusion; set-up: species or system mouse; conditions: 2 μl, 300 μM GRP and TAMRA-GRP, 100 nl/min into visual cortex; n = 3 (grpLight1.2) and 8 (GCaMP) mice
Outline: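 Decay was corrected by an exponential fit to trace minima (5000-point sliding window). Autofluorescence measured in fluorophore-free implanted mice was subtracted, and GCaMP was normalized to mean mBeRFP fluorescence.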

ACx SST cells [19] = assay: IPSC frequency, ACx SST cells; type: cell-based, mouse; conditions: GRP bath, NBQX and CPP, TTX-sensitive; n=10
GRP receptor (GRPR) [20] = conditions: ref Kroog et al., 1995; cited from earlier work
[21] = TAMRA-GRP imaging in acute brain slices, flow-in delay; set-up: species or system mouse; conditions: 300 nM, bath
Outline: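 Non-fluorescent acute brain slices were imaged through a 650/100 nm emission filter. […] Arrival in the bath was defined as the first time point at which fluorescence rose 2 SD above baseline.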

GRP receptor (GRPR) [22] = assay: binding to GRP receptor; conditions: statement in method; no data shown
grpLight in ACx = assay: in vivo dual-color photometry of grpLight and TAMRA-GRP, diffusion in cortex; set-up: species or system mouse; conditions: infusion into distant cortical area
[23] = 300 nM GRP, male mice, NBQX, CGP
[24] = 1372 responding VIP cells, male auditory cortex, GRP bath

In the case of “VSTGAGGGTVLAKMYPRGSHWAVGHLM-NH2 [GRP, gastrin-releasing peptide]”, the “Npas4 expression in Vip-IRES-Cre;Grpr fl/y mice” value ([1]; 3 μM GRP into M1, vs control mice) is reported as “significantly smaller”, the “Npas4 expression, Vip+ and glutamatergic cells” value ([1]; 3 μM GRP into right M1) is reported as “significantly increased expression” and the “Fos expression ipsilateral to injection, Vip+ and glutamatergic cells” value ([1]; 200 nl of 3 μM GRP into right M1, anaesthetized mice, FISH at 45 min) is reported as “strong increase in Fos”. The “average spontaneous spike rate prior to stimulation, after GRP” value (L3/4 ACx VIP cells; 0 ± 0 Hz before GRP, n = 5 cells) was 0.09 ± 0.08 Hz, the “average evoked spike probability after GRP” value (L3/4 ACx VIP cells; 300 nM GRP bath for 2 min, 14 ± 9% before GRP, 5 ms pulses at 20 Hz, n = 5 cells) was 52 ± 16% and the “effect on spontaneous spike rate prior to stimulation onset” value (L3/4 ACx VIP cells; GRP bath) was “without increasing spontaneous spike rate”. The “effect on evoked spike probability” value (L3/4 ACx VIP cells; optogenetic stimulation of thalamo-cortical afferents) was “significantly increased the evoked spike probability”, the “Pyr cells with increased IPSC frequency” value (ACx Pyr cells) was 1 out of 10 and the “Npas4 expression, Sst+ and Pvalb+ cells” value ([2]; 3 μM GRP into right M1) was “but not Sst^+ and Pvalb^+ cells”. For the same substance, the “Fos expression, Sst+ and Pvalb+ cells” value ([2]; 200 nl of 3 μM GRP into right M1) was “without changes in expression”, the “M1 VIP neurons with burst-like activity” value [3, 23] was 3 out of 10 and the “VIP cells in M1 that depolarized” value [3, 23] was 9 out of 10. For the same substance, the “depolarization, motor cortex VIP” value ([3]; GRP, bath with NBQX, CGP and TTX, 6 cells) was 9.38 ± 1.28 mV, the “PVALB cells with increased IPSC frequency, M1” value (motor cortex PVALB cells [4]) was 3 out of 10 and the “mean increase in IPSC frequency, M1 PVALB” value (motor cortex PVALB cells [4]; n = 10) was 4.59 ± 2.00 Hz. The “mean increase in EPSC frequency, ACx PVALB” value (ACx PVALB cells [5]) was 1.95 ± 1.43 Hz, the “depolarization in female compared to male mice” value (ACx VIP cells [6]; 300 nM GRP) was “non-significantly larger depolarization compared to male mice” and the “mean depolarization, female mice” value (ACx VIP cells [6]; 300 nM GRP, bath NBQX, CPP, gabazine, CGP and TTX, mean ± SEM, 10 cells (Fig. S3C)) was 8.62 ±1.11 mV. The “duration of burst-like firing activity” value (ACx VIP cells [6]; 300 nM for 2 min, male mice) was > 1 min, the “neurons with long-lasting burst-like firing activity” value (ACx VIP cells [6]; 300 nM for 2 min, male mice) was 3 out of 10 and the “VIP cells that depolarize upon GRP bath application” value (ACx VIP cells [6]; 300 nM for 2 min, male mice, acute slices, 30-32°C) was 7 out of 10. For the same substance, the “dependence of depolarization on concentration” value (ACx VIP cells [6]; Fig. 3C, 6-10 cells per group) was “concentration-dependent”, the “effect on EPSC frequency” value (SST cells; SST and PVALB cells) was “hardly affected” and the “SST cells with increased EPSC frequency” value (SST cells; gabazine) was 2 out of 20. The GCaMP peak latency [7, 24] was 156.9 ± 1.5 s, the GCaMP response start [7, 24] was 99.4 ± 0.9 s and the “lowest concentration that increased GCaMP fluorescence in most VIP cells” value ([7]; ACx of male and female mice and M1, bath application) was 3 nM. The “cells with Ca2+ oscillations with TTX” value ([7]; GRP, with TTX) was 14%, the “VIP cells with phasic (oscillatory) GCaMP fluctuations” value ([7]; GRP, without TTX, NBQX, CPP, gabazine, CGP) was 26% and the “GCaMP fluorescence change ΔF/FKCl, female” value ([7]; median (IQR), female auditory cortex, 580 cells in 14 slices, 300 nM GRP, 2 min, 32°C) was 11.8 (15.6) % ΔF/FKCl. For the same substance, the “latency of Ca2+ increases after TAMRA-GRP levels increased” value ([7]; start GCaMP vs start TAMRA-GRP) was 12 s, the “depolarization, motor cortex pyramidal” value [8] was 0.56 ± 0.49 mV and the “concentrations detectable by grpLight” value [9] was “nanomolar concentrations”. For the same substance, the “PVALB cells with increased IPSC frequency” value (ACx PVALB cells [10]) was 40%, the “SST cells with increased IPSC frequency, M1” value (motor cortex SST cells [11]) was 4 out of 10 and the “mean increase in IPSC frequency, M1 SST” value (motor cortex SST cells [11]; n = 10) was 13.28 ± 5.97 Hz. The “mean increase in EPSC frequency, M1 SST” value (M1 SST cells) was 1.61 ± 0.97 Hz, the “mean increase in EPSC frequency, ACx SST” value (ACx SST cells [12]) was 1.86 ± 1.15 Hz and the “GRP-evoked depolarization, Pyr cells” value [13] was “significantly smaller than in VIP cells”. The “GRP-evoked depolarization, SST cells” value (ACx SST cells [14]) was “significantly smaller than in VIP cells”, the “GRP-evoked depolarization, PVALB cells” value (ACx PVALB cells [15]; ACx (and M1), compared to VIP cells) was “significantly smaller than in VIP cells” and the “PVALB cell depolarization vs control recordings without GRP” value (ACx PVALB cells [15]; Fig. S3D) was “No significant difference”. The “mean increase in EPSC frequency, M1 PVALB” value (M1 PVALB cells) was 0.69 ± 0.80 Hz, the “depolarization, motor cortex PVALB” value (motor cortex PVALB cells [16]) was 1.78 ± 0.45 mV and the “depolarization, motor cortex SST” value (motor cortex SST cells [17]) was 1.39 ± 0.74 mV. For the same substance, the “onset of functional effect on VIP cell Ca2+ vs grpLight detection” value (ACx VIP cells [18]) was “functional effects on these cells in vivo well before photometric detection of changes in grpLight fluorescence”, the “SST cells with increased IPSC frequency” value (ACx SST cells [19]) was 60% and the “binding to GRPR” value (GRP receptor (GRPR) [20]) was “high affinity and selectivity”.

For “VSTGAGGGTVLAKMYPRGSHWAVGHLM-NH2 [TAMRA-GRP]”, the “TAMRA-GRP fluorescence peak latency, range” value ([21]; 3 slices, range) was 156.4 to 162.8 s, the “TAMRA-GRP fluorescence response start, range” value ([21]; 3 slices, range) was 79 to 95 s and the “TAMRA-GRP fluorescence peak latency” value ([21]; mean of 3 slices) was 160.3 s. The “TAMRA-GRP fluorescence response start” value ([21]; mean of 3 slices) was 87.4 s, the “efficiency as GRPR ligand” value (GRP receptor (GRPR) [22]) was “very inefficient GRPR ligand” and the “grpLight fluorescence change in ACx following infusion” value (grpLight in ACx) was “long-lasting increases minutes after the start of GRP infusion”.
